The list is not random: actives were taken first. Their share in the collection is about 2.7%.
S100A4 MyoIIA: S100A4-myosin IIA interaction inhibition. S100A4/TAMRA-MyoIIA peptide fluorescence polarization. 360,000 tested, 0.14% active. P26447. inhibition, % at 10.7 µM;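 active means mean inhibition of at least 70% across replicates, with every replicate also reaching that level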
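Material: human S100A4 monomer with TAMRA-labelled myosin IIA peptide; buffer or medium: HEPES pH 7.2 with CaCl2, KCl, NaCl, DTT, Triton; compound dosing: one concentration per compound; schedule: 5 min incubation before reading; benchmarks: neutral control DMSO, positive control TFP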
FGF22 binding: shifts melting point of recombinant human FGF22 | 340,000 tested, 1.5% active | activity (Tm shift, normalised), % at 9.99 µM | Q9HCT0 | recombinant FGF22 thermal shift, SYPRO orange fluorescence; percent of sucrose octasulfate shift, DMSO zero;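 active means mean Tm shift, scaled 0 neutral to 100 positive control, at about 1.3% or above, every replicate too, limit read from the data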
CFTR F508del cor: correctors of CFTR F508del function in bronchial epithelial cells; activity (quench increase), % at 7.58 µM; 350,000 tested, 0.36% active; CFBE cells, YFP halide quenching; stimulated with forskolin plus potentiator P3; % fluorescence drop versus neutral controls; AID 720511;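 active means mean added fluorescence quench of at least 8% versus neutral control, with both replicates also reaching 8%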;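 further: cells transiently co-express mutant CFTR-F508del with the halide-sensitive YFP; corrector assay measuring rescue of mutant channel to the surface after 24 h compound exposure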
HIV Env fusion: blocks HIV Env-driven cell-cell fusion | HeLa-JRFL Env/CEM21 cell fusion, luciferase | inhibition, % at 12.3 µM | 360,000 tested, 1.1% active | AID 651610;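 active means mean replicate inhibition score of at least 50 and every replicate individually at or above 50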
E-sel inducer: induces E-selectin expression in human endothelial cells. P16581. HUVEC E-selectin immunofluorescence imaging; normalized: neutral wells 0, TNF-alpha wells 100. activation, % at 7.58 µM. 260,000 tested, 0.37% active. AID 686992;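 active means mean E-selectin-positive cell signal at least 10% of the positive control, reached in at least 60% of replicates, without over 20% cell loss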
Target sequence (P16581 whole entry, looked up): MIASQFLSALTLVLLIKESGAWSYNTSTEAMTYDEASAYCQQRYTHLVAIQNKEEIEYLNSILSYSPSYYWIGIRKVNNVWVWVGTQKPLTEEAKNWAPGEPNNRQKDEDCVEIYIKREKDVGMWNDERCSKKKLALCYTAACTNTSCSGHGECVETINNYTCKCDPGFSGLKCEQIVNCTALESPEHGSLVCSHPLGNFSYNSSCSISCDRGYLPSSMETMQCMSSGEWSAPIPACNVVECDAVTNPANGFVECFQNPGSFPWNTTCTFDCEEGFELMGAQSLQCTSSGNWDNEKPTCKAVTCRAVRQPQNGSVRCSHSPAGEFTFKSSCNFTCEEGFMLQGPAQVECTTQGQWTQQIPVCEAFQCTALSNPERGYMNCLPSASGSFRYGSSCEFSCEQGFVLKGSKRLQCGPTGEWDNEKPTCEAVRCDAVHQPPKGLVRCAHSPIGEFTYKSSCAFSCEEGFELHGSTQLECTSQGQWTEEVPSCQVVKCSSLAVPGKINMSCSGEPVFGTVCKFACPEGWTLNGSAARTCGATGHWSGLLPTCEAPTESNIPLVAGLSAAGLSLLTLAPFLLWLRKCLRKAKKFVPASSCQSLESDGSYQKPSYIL
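material = human umbilical vein endothelial cells (HUVEC), E-selectin induction | quantity = 3,000 cells/well | medium = EGM-2 growth medium on 0.1% gelatin-coated wells | technique = immunofluorescence imaging | read-out basis = % PE-positive cells | control set = TNF-alpha positive control, DMSO neutral control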
A number is an active result; 0 = inactive; - = not tested or not shown; [ ] = another dose, or the depositor's remark.

SMILES	S100A4 MyoIIA	FGF22 binding	CFTR F508del cor	HIV Env fusion	E-sel inducer
Cc1ccc(NC(=O)c2nnn(-c3cccc(C(F)(F)F)c3)c2N)cc1	0	53	0	0	-
Cc1cc(C)cc(NC(=S)N2CCN(c3ncccn3)CC2)c1	0	0	0	0	0
Cc1noc(C)c1S(=O)(=O)N(C)C[C@@H]1Oc2ccc(NC(=O)C3CC3)cc2CC(=O)N([C@@H](C)CO)C[C@H]1C	142.3	0	0	0	0
COC(=O)c1cccc(NC(=S)Nc2cc(Cl)ccc2OC)c1	0	43.3	0	0	0
C[C@H]1CN([C@@H](C)CO)S(=O)(=O)c2ccc(/C=C/c3ccccc3)cc2O[C@@H]1CN(C)C(=O)Nc1ccc(F)cc1	0	0	10	0	0
C[C@H](CO)N1C[C@H](C)[C@@H](CN(C)C(=O)Nc2ccc3c(c2)OCO3)Oc2ncc(-c3cncnc3)cc2C1=O	0	0	0	0	0
O=C(NCc1ccncc1)Nc1ccc(Cl)cc1Cl	0	-	-	-	-
COc1ccc2c(c1)C(=O)CC(c1ccc3c(c1)OCCO3)O2 (configuration not stated)	0	0	12	0	0
Cc1ccc(S(=O)(=O)N(C)C[C@H]2Oc3cc(-c4cccc(F)c4)ccc3S(=O)(=O)N([C@@H](C)CO)C[C@H]2C)cc1	0	0	0	69[16.7 µM]	0
CC(Nc1nc(-c2ccc(F)cc2)cs1)c1nc2cc(Cl)c(N3CCCCC3)cc2n1CCCO (configuration not stated)	0	0	0	78	0
CN1CCN(C(=O)CCN2C(=O)S/C(=C/c3ccc(Cl)cc3)C2=O)CC1	0	43.4	0	0	-
C[C@@H]1CN([C@H](C)CO)C(=O)Cc2cc(NC(=O)CCC(F)(F)F)ccc2O[C@H]1CN(C)S(=O)(=O)c1cccs1	0	0	0	0	0
O=C(C1CC1)N1CC2(C1)[C@H](c1ccccc1)[C@@H](CO)N2Cc1nccs1	0	0	0	-	0
O=C1C(N2CCOCC2)=Cc2cccc3cccc1c23	90	0	0	-	0
O=c1cc(O)c2ccc(O)cc2o1	0	0	0	-	-
CC(=O)Nc1cccc(NC(=O)CSc2nnc(NC(=O)c3ccco3)s2)c1	0	1.5	0	0	0
CO[C@@H]1CN(C)C(=O)c2ccc(NC(=O)C3CCCC3)cc2OC[C@@H](C)N(C(C)=O)C[C@@H]1C	0	0	0	-	0
Cc1nccc(-c2cccc(NC(=O)Nc3ccc(Cl)cc3)c2)n1	0	1.8	0	0	0
COc1ccc(S(=O)(=O)N2CCC(C(=O)N[C@H](C(=O)NCc3ccccc3)C(C)C)CC2)cc1	0	43.9	0	0	0
CCCC#Cc1ccc([C@@H]2[C@H](CO)N3C(=O)CN(S(=O)(=O)Cc4ccccc4)C[C@@H]23)cc1	0	-	0	-	0
C[C@@H]1CN([C@@H](C)CO)C(=O)c2cc(C#CCc3ccccc3)cnc2O[C@H]1CN(C)Cc1cccc(F)c1	0	0	0	-	0
C[C@@H]1CCCCO[C@H](CN(C)S(=O)(=O)c2cccs2)[C@H](C)CN([C@H](C)CO)C(=O)c2cc(NS(C)(=O)=O)ccc2O1	0	0	0	0	0
C[C@@H]1CN([C@@H](C)CO)C(=O)Cc2cc(NC(=O)Nc3cccc4ccccc34)ccc2O[C@@H]1CN(C)S(=O)(=O)c1ccc(Cl)cc1	0	0	0	0	0
Cc1ccc(S(=O)(=O)N(C)C[C@H]2Oc3cc(-c4cccc(F)c4)ccc3S(=O)(=O)N([C@H](C)CO)C[C@@H]2C)cc1	0	0	0	0	0
C[C@H]1CN([C@@H](C)CO)C(=O)c2cc(NS(=O)(=O)c3cccs3)ccc2O[C@@H]1CN(C)S(=O)(=O)c1cccs1	-	-	0	0	0
SMILES	S100A4 MyoIIA	FGF22 binding	CFTR F508del cor	HIV Env fusion	E-sel inducer
CC(C)(C)c1ccc(C(=O)Nc2ccc(C(=O)N3CCCC3)cc2)cc1	0	0	0	-	-
COc1ccc(C/C(C)=N/NC(=O)c2ccc(C)cc2C)cc1	0	44	0	0	-
Cc1ccc(C)c(NC(=O)CCC(=O)N/N=C/c2ccc3c(c2)OCO3)c1	0	43	-	0	-
COCC(C)n1c(C)cc(C(=O)COC(=O)/C=C/c2cccc(F)c2)c1C (configuration not stated)	0	43	0	0	-
C[C@H]1CN([C@@H](C)CO)C(=O)Cc2cc(NC(=O)Nc3cccc4ccccc34)ccc2O[C@H]1CN(C)S(=O)(=O)c1ccc(Cl)cc1	0	0	0	62[16.7 µM]	0
Cc1cc(C)nc(/N=C(\N)Nc2ccc(S(=O)(=O)O)cc2)n1	0	0	0	0	-
O=C(N[C@@H](Cc1c[nH]c2ccccc12)C(=O)O)c1ccc(Cl)cc1	0	44	0	0	0
O=C(C[C@H]1C[C@@H]2c3cc(NC(=O)C4CCC4)ccc3O[C@@H]2[C@H](CO)O1)NCc1cc(F)ccc1F	0	0	0	0	0
O=C(OCCOc1cccc(Cl)c1)c1cc(S(=O)(=O)N2CCCCC2)ccc1N1CCOCC1	0	0	0	75	0
C[C@@H]1CN([C@@H](C)CO)C(=O)c2cc(NC(=O)NC3CCCCC3)ccc2O[C@@H]1CN(C)Cc1ccc(C(=O)Nc2ccccc2N)cc1	0	0	0	-	0
CC(C)NC(=O)N[C@@H]1CC[C@@H](CCNC(=O)C2CCC2)O[C@@H]1CO	0	0	0	0	0
CCn1c(SCC(=O)N2CCN(c3ccccc3)CC2)nnc1-c1cc2cc(Cl)ccc2o1	-	-	-	68	-
C=CCOC(=O)C1=C(C)NC(=S)NC1c1cccs1 (configuration not stated)	0	0	-	0	-
C[C@@H]1CN([C@H](C)CO)C(=O)c2cccc(NS(=O)(=O)c3ccc(F)cc3)c2O[C@H]1CN(C)Cc1ccc(C(F)(F)F)cc1	0	0	0	0	0
O=C(c1ccccc1F)N1CC(=O)N2[C@H](CO)[C@H](c3ccc(-c4ccccc4)cc3)[C@@H]2C1	0	-	0	-	0
COc1cc(C(=O)Nc2ccc3c(c2)ncn3C)cc(OC)c1OC	0	0	12	0	-
COc1ccc(C#Cc2ccc3c(c2)O[C@H](CN(C)C(=O)Nc2cccc(OC)c2)[C@H](C)CN([C@H](C)CO)S3(=O)=O)cc1	0	0	8.6	0	0
O=C(O)COc1ccc(NC(=O)c2ccc(NC(=O)c3ccco3)cc2)cc1	0	44	0	0	0

Compound activity: PubChem BioAssay, Broad Institute
